Compound activity as filed in PubChem.
MrgX1 allo act – human MrgX1 positive allosteric modulation, primary screen; MrgX1-HEK293, Fluo-4 calcium flux, FDSS; stronger effect = higher value; 310,000 compounds, 0.63% hits; B-score at 10 µM; AID 588675;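 active means plate-corrected calcium response at least 3 library SD above typical, normal starting fluorescence, not activating the receptor alone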;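 further: compound read alongside a low EC10 to EC30 dose of BAM8-22 agonist; peak minus trough fluorescence over baseline measured at the second addition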
Target sequence (Q96LB2 whole entry, looked up): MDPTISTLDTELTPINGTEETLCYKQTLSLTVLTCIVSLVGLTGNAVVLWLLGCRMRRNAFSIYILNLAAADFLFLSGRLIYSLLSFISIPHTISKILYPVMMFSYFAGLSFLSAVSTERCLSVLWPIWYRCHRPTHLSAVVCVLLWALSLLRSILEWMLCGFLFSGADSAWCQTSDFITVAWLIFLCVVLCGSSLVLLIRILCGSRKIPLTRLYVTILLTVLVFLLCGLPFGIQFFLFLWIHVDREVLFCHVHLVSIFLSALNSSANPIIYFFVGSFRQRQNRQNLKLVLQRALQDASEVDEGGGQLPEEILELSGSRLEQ
MrgX1 ag – activates human MrgX1 receptor signaling. B-score at 10 µM. MrgX1-HEK293 cells, Fluo-4 calcium fluorescence, agonist mode; stronger effect = higher value. Q96LB2. 310,000 compounds, 0.44% hits;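 active means calcium response B-score plate-corrected fluorescence ratio at least 3 library SD, with starting fluorescence B-score inside 5 SD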
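Assay system: stable human MrgX1 HEK293 cell line. Quantity: 15,000 cells per well. Schedule: cells plated overnight, dye loaded 0.5 h 37 °C, 0.5 h room temperature. Detection: Fluo-4 NW calcium-flux fluorescence, kinetic read. Read-out basis: peak-minus-minimum fluorescence over baseline, converted to B scores. Control set: positive and negative control wells on each plate.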
RGS4 inh – inhibitors of human RGS4 | B-score at 10 µM | HEK293 M3R/RGS4 inducible, Fluo-4 calcium flux; stronger effect = higher value; triggered by carbachol at its EC20 | 310,000 compounds, 0.45% hits | P49798 | AID 463165;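 active means B-score, a plate-corrected calcium signal, over three deviations above library mean, with baseline fluorescence within five deviations of library mean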;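 further: RGS4 expression induced by doxycycline in cells with stable M3 receptor; B-score is computed from the integrated fluorescence ratio over baseline after carbachol; higher B-score means a larger calcium signal and so more RGS4 inhibition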
Target sequence (P49798 whole entry, looked up): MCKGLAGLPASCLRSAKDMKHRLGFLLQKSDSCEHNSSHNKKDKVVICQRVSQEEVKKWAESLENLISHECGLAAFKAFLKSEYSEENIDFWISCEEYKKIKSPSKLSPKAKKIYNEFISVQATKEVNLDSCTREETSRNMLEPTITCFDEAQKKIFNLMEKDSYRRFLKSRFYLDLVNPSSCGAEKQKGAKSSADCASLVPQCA
RGS4 pot – RGS4 potentiation or activation | HEK293 M3R/inducible RGS4, carbachol calcium flux Fluo4; stronger effect = lower value | B-score at 10 µM | 310,000 compounds, 0.92% hits;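 active means B-score of the integrated calcium signal more than 4 SD below the library mean, with starting fluorescence not abnormally high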;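 further: negative B-score means reduced calcium response which marks RGS4 activation or potentiation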
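Assay system: Inducible-RGS4 HEK293 cells carrying M3 receptor | Schedule: Compound preincubation 20 min at room temperature before agonist | Signal: Kinetic calcium fluorescence imaging with Fluo4-AM dye, 2 µM | Read-out basis: B score from integrated fluorescence ratio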
MrgX1 antagonist – blocks BAM8-22 activation of human MrgX1 receptor. Q96LB2. MRGX1-HEK293 calcium flux, Fluo-4, BAM8-22 antagonism; stronger effect = lower value. B-score at 10 µM. 310,000 compounds, 1.3% hits. AID 588676;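 active means calcium-response B-score plate-corrected more than 3 library SD below zero, starting fluorescence within 5 deviations, no agonist response on first addition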;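 further: peak minus trough fluorescence over baseline after final BAM8-22 challenge near maximal dose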
MrgX1 antag conf – human MrgX1 receptor antagonism, re-confirmation screen | shares compounds with MrgX1 antagonist | MrgX1-HEK293, BAM8-22 calcium flux, Fluo-4; stronger effect = lower value | remaining BAM8-22 calcium response % of control (stronger effect = lower value), % at 10 µM | 2,300 compounds, 19% hits;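 active means remaining agonist calcium response no higher than 100% minus 3 SD of agonist-only control wells, with starting fluorescence near control levels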;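 further: agonist BAM8-22 given at a near maximal EC90 to ECmax level; peak minus minimum fluorescence divided by baseline after agonist addition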
HEK293 Ca flux – MrgX1 antagonist counter-screen hit in parental HEK293 cells. shares compounds with MrgX1 antagonist. Fluo-4 calcium fluorescence, FDSS. fluorescence ratio F(max-min)/F0 at 10 µM. 4,000 compounds, 2% hits;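 active means duplicate-averaged calcium fluorescence ratio at least three times the standard deviation of buffer wells, a nonspecific response in parental cells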
HEK293 Ca counter – counter-screen for MrgX1 allosteric activators: effect in parental HEK293 cells; shares compounds with MrgX1 antagonist; parental HEK293 calcium flux, Fluo-4 fluorescence ratio; stronger effect = higher value; fluorescence ratio F(max-min)/F0 at 10 µM; 4,000 compounds, 0.4% hits; AID 624114;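 active means calcium fluorescence ratio, averaged over duplicates, at least 3 SD of the buffer-well ratio, meaning a nonspecific response in receptor-free cells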;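 further: untransfected parental HEK293 lacking MrgX1 used as counterscreen for MrgX1 allosteric activators; fluorescence change taken during the second addition on a kinetic imager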
HEK293 Ca cntr2 – counter-screen for MrgX1 activators: effect in parental HEK293 cells. 4,000 compounds, 8.7% hits. shares compounds with MrgX1 antagonist. Fluo-4 calcium fluorescence (FDSS); stronger effect = higher value. AID 624115. fluorescence ratio F(max-min)/F0 at 10 µM;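 active means calcium fluorescence ratio at least three times the spread of buffer wells, meaning a non-specific response in parental cells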
An asterisk follows results filed as active; i = inactive; · = no result shown. Sampled rows, rich in hits. Any-hit rate of the full collection: about 3.5%.

SMILES | MrgX1 allo act | MrgX1 ag | RGS4 inh | RGS4 pot | MrgX1 antagonist | MrgX1 antag conf | HEK293 Ca flux | HEK293 Ca counter | HEK293 Ca cntr2
CCCCNC(=S)Nc1ccc(F)cc1 | i | i | i | i | i | · | · | · | ·
CCOC(=O)c1cnn(-c2ccc(C)cc2)c1N | i | i | i | i | -4.7* | i | i | i | i
O=C(Nc1cc(Cl)cc(Cl)c1)c1ccno1 | i | i | i | i | -4.5* | i | i | i | i
Cc1ccc(S(=O)(=O)NCCC(=O)NCc2ccco2)cc1 | i | i | i | i | -4.6* | i | i | i | i
CN1CCC(NCCC(c2ccc(F)cc2)c2ccc(Cl)cc2)CC1 (stereo unspecified) | i | i | i | i | -4.6* | i | i | i | i
COc1ccccc1OCc1nn[nH]n1 | i | i | i | i | i | · | · | · | ·
COc1cccc(C(=O)N2CCN(C(=O)c3cccc4ccccc34)CC2)c1OC | i | i | i | i | -4.9* | 85%* | i | i | i
COc1ccc(-n2c(Cc3cccn3C)nnc2SCC(=O)Nc2ccc(C)c(Cl)c2)cc1 | i | i | i | i | -4.8* | i | i | i | i
Cc1cc(C)c(NC(=O)c2ccc(CNS(=O)(=O)c3cc(C(F)(F)F)ccc3Cl)cc2)c(C)c1 | i | i | i | i | i | · | · | · | ·
CC1(C)CC(=O)c2c(-c3cccs3)n[nH]c2C1 | i | i | i | i | -5.4* | i | i | i | i
CCC(C)Sc1ccc([C@H]2N[C@@](CC(C)C)(C(=O)OC)[C@H]3C(=O)N(C)C(=O)[C@@H]23)cc1 (stereo partly specified) | i | i | i | i | i | · | · | · | ·
O=C(c1cnn2c(C(F)F)cc(-c3ccccc3)nc12)N1CCc2ccccc21 | i | i | i | i | -4.7* | i | i | i | i
CSCCC(=O)N(C)CC1CCCN(CCc2cccc(C(F)(F)F)c2)C1 (stereo unspecified) | i | i | i | i | i | · | · | · | ·
O=C(Nc1ccccc1C(=O)N1CCCC1)C1CCN(c2ncccn2)CC1 | i | i | i | i | -7.2* | i | i | i | i
COCCNC(=O)c1cccc(Nc2nc(-c3ccccc3)c3cc(Cl)ccc3n2)c1 | i | i | i | i | i | · | · | · | ·
Cc1sc(NC(=O)c2ccc(F)cc2)c(CN2CCCCCC2)c1C | i | i | i | i | i | · | · | · | ·
Cc1ccc(Cl)cc1NC(=O)C1CCCN(S(C)(=O)=O)C1 (stereo unspecified) | i | i | i | i | i | · | · | · | ·
COc1cc(CNCCNC(=O)c2nonc2N)ccc1OCc1ccc(Cl)nc1 | i | i | i | i | i | · | · | · | ·
Cc1c(C(=O)NCc2cccnc2)oc2ccc(S(=O)(=O)N3CCC4(CC3)OCCO4)cc12 | i | i | i | i | i | · | · | · | ·
Cn1nc(N)c2c(-c3ccc(Cl)cc3)c(C#N)c(N)nc21 | i | i | i | i | -4.7* | i | i | i | i
N#CCCCSc1nnnn1-c1cccc(Cl)c1 | i | i | i | i | -5.8* | i | i | i | i
Cc1ccc2nc3sc(C(=O)N4CCCc5ccccc54)c(N)c3cc2c1 | i | i | i | i | -5.7* | i | 0.58* | i | i
COc1cccc(CC2(CO)CCCN(Cc3cn[nH]c3-c3ccccc3)C2)c1 (stereo unspecified) | i | i | i | i | -5* | 72%* | i | i | i
Cc1ccc(S(=O)(=O)CC(=O)Nc2nc(-c3ccccc3)cs2)cc1 | i | i | i | i | i | · | · | · | ·
CCCC(C)NC(C)C(=O)NC1CCCC1 (stereo unspecified) | i | i | i | i | -5* | i | i | i | i
SMILES | MrgX1 allo act | MrgX1 ag | RGS4 inh | RGS4 pot | MrgX1 antagonist | MrgX1 antag conf | HEK293 Ca flux | HEK293 Ca counter | HEK293 Ca cntr2
O=S(=O)(NCCc1csc(-c2cccnc2)n1)c1ccc(Cl)s1 | i | i | i | i | -4.9* | 79%* | i | i | i
O=C(CN1C(=O)C2C3c4ccccc4C(c4ccccc43)C2C1=O)N1CCOCC1 (stereo unspecified) | i | i | i | i | -5.2* | i | i | i | i
CCn1ccnc1CN1CCC(n2nccc2NC(=O)c2ccccc2OC)CC1 | i | i | i | i | i | · | · | · | ·
O=C1CCCN1CCC12CC3CC(CC(C3)C1)C2 | i | i | i | i | -4.7* | i | i | i | i
N#Cc1ccc(C(=O)NCC2CCCCC2)cc1 | i | i | i | i | i | · | · | · | ·
CCOC(=O)c1sc(=S)n(C)c1NC(=O)c1ccccc1C | i | i | i | i | i | · | · | · | ·
CCOc1ccc(Nc2cc(Nc3ccccc3OCC)nc(C=C(C#N)C#N)n2)cc1 | i | i | i | i | i | · | · | · | ·
Cc1ccc(S(=O)(=O)NCC(c2ccco2)N2CCc3ccccc32)cc1 (stereo unspecified) | i | i | i | i | -5.6* | i | i | i | i
CN(C)S(=O)(=O)c1ccc(C(=O)Nc2ccc(S(=O)(=O)NC3=NCCCCC3)cc2)cc1 | i | i | i | i | -7.5* | i | i | i | i
O=C1C=C(c2ccccc2)CC(c2ccc(F)cc2)C1 (stereo unspecified) | i | i | i | i | i | · | · | · | ·
CS(=O)(=O)c1ccccc1C(=O)Nc1cccc2ncccc12 | i | i | i | i | i | · | · | · | ·
O=c1ccc(Oc2nc(N3CCCCC3)nc(N3CCCCC3)n2)n[nH]1 | i | i | i | i | -5.5* | i | i | i | i
Cc1ccc(C(=O)Nc2cc(C)nn2CCC#N)cc1 | i | i | i | i | i | · | · | · | ·
